Reference: ChEMBL document CHEMBL4152211, “Discovery of novel Methylsulfonyl phenyl derivatives as potent human Cyclooxygenase-2 inhibitors with effective anticonvulsant action: Design, synthesis, in-silico, in-vitro and in-vivo evaluation” (Eur J Med Chem, 2018)

Experiments:
Mus musculus [1] = assay: Anticonvulsant activity in Swiss albino mouse assessed as protection against subcutaneous pentylenetetrazole-induced seizures at 300 mg/kg, ip administered 0.5 hrs prior to PTZ challenge and measured after 30 mins; assay type: functional
Method in brief: (§1)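 Male Swiss Albino mice (25–30 g), 6 per group, dosed i.p. with drugs in sterile saline, then challenged with PTZ 85 mg/kg s.c. (CD97), given at 10 ml/kg, 0.5 h or 4 h later. Each animal is observed singly for seizures. Protection is scored as protected/total animals.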

Rattus norvegicus [2] = assay: Toxicity in Wistar rat assessed as effect on blood urea level at 200 mg/kg, po for 14 days; assay type: organism-based; conditions: in vivo, 336 h
Method in brief: (§2)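 Normal Wistar rats are given 200 mg/kg orally for 14 days, with vehicle-treated controls. Serum liver markers (SGOT, SGPT, ALP, total protein, total bilirubin) and renal markers (urea, creatinine, uric acid) are then measured, mean ± S.D.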

Rattus norvegicus [3] = assay: Toxicity in Wistar rat assessed as effect on alkaline phosphatase level at 200 mg/kg, po for 14 days; assay type: organism-based; conditions: in vivo, 336 h; method in brief: as §2
Rattus norvegicus [4] = assay: Toxicity in Wistar rat assessed as effect on SGPT level at 200 mg/kg, po for 14 days; assay type: organism-based; conditions: in vivo, 336 h; method in brief: as §2
Mus musculus [5] = assay: Anticonvulsant activity in Swiss albino mouse assessed as protection against subcutaneous pentylenetetrazole-induced seizures at 100 mg/kg, ip administered 4 hrs prior to PTZ challenge and measured after 30 mins; assay type: functional; method in brief: as §1
Rattus norvegicus [6] = assay: Toxicity in Wistar rat assessed as platelet level at 200 mg/kg, po for 14 days (reference value: 1119 +/- 142.9 10^3/mm3); assay type: organism-based; conditions: in vivo, 336 h
Rattus norvegicus [7] = assay: Anxiolytic activity in ip dosed PTZ-kindled Wistar rat assessed as time spent in dark zone by light-dark test (reference value: 96.9 +/- 1.25%); assay type: functional
Rattus norvegicus [8] = assay: Toxicity in Wistar rat assessed as effect on potassium level at 200 mg/kg, po for 14 days; assay type: organism-based; conditions: in vivo, 336 h
Rattus norvegicus [9] = assay: Toxicity in Wistar rat assessed as TLC level at 200 mg/kg, po for 14 days (reference value: 7.23 +/- 1 10^3/mm3); assay type: organism-based; conditions: in vivo, 336 h
Mus musculus [10] = assay: Anticonvulsant activity in Swiss albino mouse assessed as protection against subcutaneous pentylenetetrazole-induced seizures at 300 mg/kg, ip administered 4 hrs prior to PTZ challenge and measured after 30 mins; assay type: functional; method in brief: as §1
Rattus norvegicus [11] = assay: Cognitive enhancing effect in ip dosed PTZ-kindled Wistar rat assessed as exploration preference by novel object recognition test (reference value: 5.7%); assay type: functional
Rattus norvegicus [12] = assay: Toxicity in Wistar rat assessed as effect on phosphorous level at 200 mg/kg, po for 14 days; assay type: organism-based; conditions: in vivo, 336 h
Mus musculus [13] = assay: Anticonvulsant activity in Swiss albino mouse assessed as protection against subcutaneous pentylenetetrazole-induced seizures at 5 mg/kg, ip administered 2 hrs prior to PTZ challenge and measured after 30 mins; assay type: functional; conditions: in the assay text read “30 mg/kg” for “5 mg/kg”
Method in brief: (§3)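 Mice get a single i.p. dose, then PTZ 85 mg/kg s.c. at 0.5, 1, 2, 3, 4 or 6 h after dosing. Seizure protection is recorded at each interval as percentage of six Swiss Albino mice protected.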

Rattus norvegicus [14] = assay: Toxicity in Wistar rat assessed as effect on total protein level at 200 mg/kg, po for 14 days; assay type: organism-based; conditions: in vivo, 336 h; method in brief: as §2
Rattus norvegicus [15] = assay: Toxicity in Wistar rat assessed as hemoglobin level at 200 mg/kg, po for 14 days (reference value: 12.87 +/- 0.6 g/dl); assay type: organism-based; conditions: in vivo, 336 h
Mus musculus [16] = assay: Anticonvulsant activity in Swiss albino mouse assessed as protection against subcutaneous pentylenetetrazole-induced seizures at 30 mg/kg, ip administered 4 hrs prior to PTZ challenge and measured after 30 mins; assay type: functional; method in brief: as §1
Rattus norvegicus [17] = assay: Cognitive enhancing effect in ip dosed PTZ-kindled rat assessed as decrease in ratio of second interaction trial to first interaction time by social recognition test (reference value: 0.928 +/- 0.234); assay type: functional
Rattus norvegicus [18] = assay: Toxicity in Wistar rat assessed as eosinophil level at 200 mg/kg, po for 14 days (reference value: 2.67 +/- 0.58%); assay type: organism-based; conditions: in vivo, 336 h
Rattus norvegicus [19] = assay: Toxicity in Wistar rat assessed as effect on creatinine level at 200 mg/kg, po for 14 days; assay type: organism-based; conditions: in vivo, 336 h; method in brief: as §2
Rattus norvegicus [20] = assay: Toxicity in Wistar rat assessed as effect on calcium level at 200 mg/kg, po for 14 days; assay type: organism-based; conditions: in vivo, 336 h
Rattus norvegicus [21] = assay: Toxicity in Wistar rat assessed as basophils level at 200 mg/kg, po for 14 days (reference value: 0 +/0%); assay type: organism-based; conditions: in vivo, 336 h
Rattus norvegicus [22] = assay: Toxicity in Wistar rat assessed as neutrophil level at 200 mg/kg, po for 14 days (reference value: 17.33 +/- 3.21%); assay type: organism-based; conditions: in vivo, 336 h
Mus musculus [23] = assay: Anticonvulsant activity in Swiss albino mouse assessed as protection against subcutaneous pentylenetetrazole-induced seizures at 5 mg/kg, ip administered 3 hrs prior to PTZ challenge and measured after 30 mins; assay type: functional; conditions: in the assay text read “30 mg/kg” for “5 mg/kg”; method in brief: as §3
Mus musculus [24] = assay: Anticonvulsant activity in Swiss albino mouse assessed as protection against subcutaneous pentylenetetrazole-induced seizures at 5 mg/kg, ip administered 1 hr prior to PTZ challenge and measured after 30 mins; assay type: functional; conditions: in the assay text read “30 mg/kg” for “5 mg/kg”; method in brief: as §3

For `Cc1ccc(NC(=S)NNC(=O)Nc2ccc(S(C)(=O)=O)cc2)cc1`, the Activity (Mus musculus [1]) was 83%, the Activity (Rattus norvegicus [2]) was “Non-Toxic” and the Activity (Rattus norvegicus [3]) was “Non-Toxic”. For the same molecule, the Activity (Rattus norvegicus [4]) was “Non-Toxic”, the Activity (Mus musculus [5]) was 83% and the Activity (Rattus norvegicus [6]) was 990 ×10³ /mm3. The Activity (Rattus norvegicus [7]) was 86.6%, the Activity (Rattus norvegicus [8]) was “Non-Toxic” and the Activity (Rattus norvegicus [9]) was 6.25 ×10³ /mm3. For the same molecule, the Activity (Mus musculus [10]) was 83%, the Activity (Rattus norvegicus [11]) was 3.9% and the Activity (Rattus norvegicus [12]) was “Non-Toxic”. The Activity (Mus musculus [13]) was 67%, the Activity (Rattus norvegicus [14]) was “Non-Toxic” and the Activity (Rattus norvegicus [15]) was 14.15 g/dL. It also gave an Activity (Mus musculus [16]) of 83%, a Ratio (Rattus norvegicus [17]) of 0.561 and an Activity (Rattus norvegicus [18]) of 2.5%. For the same molecule, the Activity (Rattus norvegicus [19]) was “Non-Toxic”, the Activity (Rattus norvegicus [20]) was “Non-Toxic” and the Activity (Rattus norvegicus [21]) was 0.5%. It also gave an Activity (Rattus norvegicus [22]) of 21.5%, an Activity (Mus musculus [23]) of 83% and an Activity (Mus musculus [24]) of 67%.
